According to ChEMBL document CHEMBL1139757, “Synthesis and evaluation of water-soluble docetaxel prodrugs-docetaxel esters of malic acid” (Bioorg Med Chem, 2007):
Values after ≈ are worked out from the molar mass of the structure shown. Each block holds one molecule with its values, some of them ahead of it.

Experiments:
MCF7 = test: Cytotoxicity against human MCF7 cells by MTT assay; format: functional, cell-based
Outline: (§1)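 Cells exposed to compound for 48 h. MTT then added (final 0.5 mg/ml in RPMI-1640) for a further 4 h at 37 °C. Formazan dissolved in DMSO and absorbance read at 570 nm. IC50 for 50% inhibition of viability derived by dose–effect analysis. Three replicate wells per point, each experiment run in triplicate.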

KB = test: Cytotoxicity against human KB cells by MTT assay; format: functional, cell-based; outline: as §1
[1] = Stability in PBS buffer at pH 7.4 after 48 hrs; format: physicochemical
Homo sapiens = species: Homo sapiens; test: Stability in human plasma
K562 = test: Cytotoxicity against human K562 cells by MTT assay; format: functional, cell-based; outline: as §1
A549 = test: Cytotoxicity against human A549 cells by MTT assay; format: functional, cell-based; outline: as §1
[2] = Solubility in water; format: physicochemical
Outline: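 Compound suspended in water to 2 mg/mL, sonicated 15 min, then centrifuged at 13,000 rpm for 10 min. Supernatant quantified by reverse-phase HPLC with UV detection at 227 nm, taking extinction coefficients of prodrug and docetaxel as equal. Values are means of three experiments.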

H22 = test: Antitumor activity against mouse H22 cells xenografted ICR mouse assessed as tumor growth inhibition at 10 mg/kg, ip once daily after 7 days; format: functional; conditions: 168 h, route intraperitoneal
Outline: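 Male ICR mice implanted s.c. in the armpit with H22 hepatoma cells (5 × 10⁶ per animal). Dosing began 24 h after implantation: ip once daily for 7 consecutive days at 5, 10 or 20 mg/kg. Saline served as negative control (20 mice), 10 mice per treated group. Tumors excised and weighed at day 8. Inhibition = (C − T)/C × 100 from mean tumor weights.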

SMILES: CC(=O)O[C@@]12CO[C@@H]1C[C@H](O)[C@@]1(C)C(=O)[C@H](O)C3=C(C)[C@@H](OC(=O)[C@H](OC(=O)C[C@@H](O)C(=O)O)[C@@H](NC(=O)OC(C)(C)C)c4ccccc4)C[C@@](O)([C@@H](OC(=O)c4ccccc4)[C@H]21)C3(C)C
- IC50 (MCF7): > 50 µg/mL
- IC50 (KB): > 50 µg/mL
- half-life [1]: > 48 h
- half-life (Homo sapiens): 4 h
- IC50 (K562): 0.85 µg/mL (≈ 0.92 µM)
- IC50 (A549): > 50 µg/mL
- solubility [2]: 470 µg/mL (≈ 509 µM)

SMILES: CC(=O)O[C@@]12CO[C@@H]1C[C@H](O)[C@@]1(C)C(=O)[C@H](O)C3=C(C)[C@@H](OC(=O)[C@H](OC(=O)C[C@H](O)C(=O)[O-])[C@@H](NC(=O)OC(C)(C)C)c4ccccc4)C[C@@](O)([C@@H](OC(=O)c4ccccc4)[C@H]21)C3(C)C.[Na+]
- IC50 (MCF7): > 50 µg/mL
- IC50 (KB): > 50 µg/mL
- half-life [1]: > 24 h
- half-life (Homo sapiens): 3 h
- IC50 (K562): 38.1 µg/mL
- IC50 (A549): > 50 µg/mL
- solubility [2]: 620 µg/mL

SMILES: CC(=O)O[C@@]12CO[C@@H]1C[C@H](O)[C@@]1(C)C(=O)[C@H](O)C3=C(C)[C@@H](OC(=O)[C@H](OC(=O)C[C@@H](O)C(=O)[O-])[C@@H](NC(=O)OC(C)(C)C)c4ccccc4)C[C@@](O)([C@@H](OC(=O)c4ccccc4)[C@H]21)C3(C)C.[Na+]
- IC50 (MCF7): > 50 µg/mL
- IC50 (KB): > 50 µg/mL
- half-life [1]: > 24 h
- half-life (Homo sapiens): 3 h
- IC50 (K562): 18.8 µg/mL
- IC50 (A549): > 50 µg/mL
- solubility [2]: 620 µg/mL

SMILES: CC(=O)O[C@@]12CO[C@@H]1C[C@H](O)[C@@]1(C)C(=O)[C@H](O)C3=C(C)[C@@H](OC(=O)[C@H](O)[C@@H](NC(=O)OC(C)(C)C)c4ccccc4)C[C@@](O)([C@@H](OC(=O)c4ccccc4)[C@H]21)C3(C)C.O.O.O [DOCETAXEL]
- IC50 (MCF7): 3.3 µg/mL
- IC50 (KB): 11.6 µg/mL
- inhibition in vivo at 10 mg/kg (H22): 46.3%
- IC50 (K562): 6.9 µg/mL
- IC50 (A549): 1.4 µg/mL

SMILES: CC(=O)O[C@@]12CO[C@@H]1C[C@H](O)[C@@]1(C)C(=O)[C@H](O)C3=C(C)[C@@H](OC(=O)[C@H](OC(=O)CC(O)C(=O)[O-])[C@@H](NC(=O)OC(C)(C)C)c4ccccc4)C[C@@](O)([C@@H](OC(=O)c4ccccc4)[C@H]21)C3(C)C.[Na+] (mixture of isomers)
- IC50 (MCF7): 3.6 µg/mL
- IC50 (KB): 0.45 µg/mL
- half-life [1]: > 24 h
- half-life (Homo sapiens): 3 h
- IC50 (K562): 1.5 µg/mL
- IC50 (A549): 3.5 µg/mL
- solubility [2]: 620 µg/mL

More lines, main results first:

- half-life [1]: > 48 h
- solubility [2]: 550 µg/mL
SMILES: CC(=O)O[C@@]12CO[C@@H]1C[C@H](OC(=O)CC(O)C(=O)O)[C@@]1(C)C(=O)[C@H](OC(=O)CC(O)C(=O)O)C3=C(C)[C@@H](OC(=O)[C@H](OC(=O)CC(O)C(=O)O)[C@@H](NC(=O)OC(C)(C)C)c4ccccc4)C[C@@](O)([C@@H](OC(=O)c4ccccc4)[C@H]21)C3(C)C (mixture of isomers)
- IC50 (MCF7): > 50 µg/mL
- IC50 (KB): > 50 µg/mL
- IC50 (K562): 17 µg/mL
- IC50 (A549): > 50 µg/mL

- half-life [1]: > 48 h
- half-life (Homo sapiens): 4 h
- solubility [2]: 470 µg/mL (≈ 509 µM)
SMILES: CC(=O)O[C@@]12CO[C@@H]1C[C@H](O)[C@@]1(C)C(=O)[C@H](O)C3=C(C)[C@@H](OC(=O)[C@H](OC(=O)C[C@H](O)C(=O)O)[C@@H](NC(=O)OC(C)(C)C)c4ccccc4)C[C@@](O)([C@@H](OC(=O)c4ccccc4)[C@H]21)C3(C)C
- IC50 (MCF7): > 50 µg/mL
- IC50 (KB): > 50 µg/mL
- IC50 (K562): 3.9 µg/mL (≈ 4.22 µM)
- IC50 (A549): > 50 µg/mL

- half-life [1]: > 48 h
- solubility [2]: 430 µg/mL
SMILES: CC(=O)O[C@@]12CO[C@@H]1C[C@H](OC(=O)CC(O)C(=O)O)[C@@]1(C)C(=O)[C@H](O)C3=C(C)[C@@H](OC(=O)[C@H](O)[C@@H](NC(=O)OC(C)(C)C)c4ccccc4)C[C@@](O)([C@@H](OC(=O)c4ccccc4)[C@H]21)C3(C)C (mixture of isomers)
- IC50 (MCF7): > 50 µg/mL
- IC50 (KB): > 50 µg/mL
- IC50 (K562): 0.069 µg/mL
- IC50 (A549): > 50 µg/mL

- half-life [1]: > 48 h
- half-life (Homo sapiens): 4 h
- solubility [2]: 470 µg/mL (≈ 509 µM)
SMILES: CC(=O)O[C@@]12CO[C@@H]1C[C@H](O)[C@@]1(C)C(=O)[C@H](O)C3=C(C)[C@@H](OC(=O)[C@H](OC(=O)CC(O)C(=O)O)[C@@H](NC(=O)OC(C)(C)C)c4ccccc4)C[C@@](O)([C@@H](OC(=O)c4ccccc4)[C@H]21)C3(C)C (some centres undefined)
- IC50 (MCF7): 39.2 µg/mL (≈ 42.4 µM)
- IC50 (KB): 3.5 µg/mL (≈ 3.79 µM)
- IC50 (K562): 9.5 µg/mL (≈ 10.3 µM)
- IC50 (A549): > 50 µg/mL
